From ChEMBL document CHEMBL3804761, “Synthesis of a stable and orally bioavailable englerin analogue” (Bioorg Med Chem Lett, 2016)

How the values were obtained:
Format in all cases: functional
[1] = Growth inhibition of human UO31 cells assessed as cell growth at 10 uM incubated for 48 hrs by sulforhodamine B assay relative to control; details: UO-31, 48 h, read-out: Activity
Procedure, shortened: (§1)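 NCI 60-cell line standard protocol, one-dose screen: single final concentration 10 µM, 2-day drug exposure, sulforhodamine B (SRB) endpoint; read-out is growth percent relative to untreated control.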

[2] = Growth inhibition of human IGROV1 cells assessed as cell growth at 10 uM incubated for 48 hrs by sulforhodamine B assay relative to control; details: IGROV-1, 48 h, read-out: Activity
Procedure, shortened: (§2)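 Run in the standard NCI 60-cell-line screen. Cells were exposed to drug for two days, and the read-out was sulforhodamine B staining. Compound was tested at a single final concentration of 10 µM in every line, and results are reported as growth percent.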

[3] = Growth inhibition of human COLO205 cells incubated for 48 hrs by sulforhodamine B assay; details: COLO 205, 48 h
Procedure, shortened: (§3)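 NCI 60-cell-line panel, standard protocol. Cells exposed to compound for two days, growth read by sulforhodamine B staining. Tested at five 10-fold dilutions, top concentration 100 µM, to give dose-response curves.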

[4] = Growth inhibition of human HCT116 cells assessed as cell growth at 10 uM incubated for 48 hrs by sulforhodamine B assay relative to control; details: HCT-116, 48 h, read-out: Activity; procedure, shortened: as §2
[5] = test system: MDA-MB-468; experiment: Growth inhibition of human MDA-MB-468 cells assessed as cell growth at 10 uM incubated for 48 hrs by sulforhodamine B assay relative to control; details: MDA-MB-468, 48 h, read-out: Activity; procedure, shortened: as §2
[6] = Growth inhibition of human OVCAR8 cells incubated for 48 hrs by sulforhodamine B assay; details: OVCAR-8, 48 h; procedure, shortened: as §3
[7] = Growth inhibition of human IGROV1 cells incubated for 48 hrs by sulforhodamine B assay; details: IGROV-1, 48 h; procedure, shortened: as §3
[8] = Growth inhibition of human OVCAR3 cells incubated for 48 hrs by sulforhodamine B assay; details: OVCAR-3, 48 h; procedure, shortened: as §3
[9] = test system: NCI/ADR-RES; experiment: Growth inhibition of human NCI/ADR-RES cells assessed as cell growth at 10 uM incubated for 48 hrs by sulforhodamine B assay relative to control; details: read-out: Activity; procedure, shortened: as §2
[10] = Growth inhibition of human LOXIMVI cells incubated for 48 hrs by sulforhodamine B assay; details: LOX IMVI; procedure, shortened: as §3
[11] = Growth inhibition of human OVCAR5 cells assessed as cell growth at 10 uM incubated for 48 hrs by sulforhodamine B assay relative to control; details: OVCAR-5, 48 h, read-out: Activity; procedure, shortened: as §2
[12] = test system: T47D; experiment: Growth inhibition of human T47D cells incubated for 48 hrs by sulforhodamine B assay
Procedure, shortened: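 Tested in the standard NCI 60-cell-line protocol with two-day drug exposure and a sulforhodamine B endpoint. Compounds were first screened at a single final concentration of 10 µM, reported as growth percent. They were then run as five 10-fold dilutions starting from a high concentration of 100 µM to give dose-response curves.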

[13] = test system: MDA-MB-231; experiment: Growth inhibition of human MDA-MB-231 cells incubated for 48 hrs by sulforhodamine B assay; details: MDA-MB-231, 48 h; procedure, shortened: as §3
[14] = Growth inhibition of human SF295 cells assessed as cell growth at 10 uM incubated for 48 hrs by sulforhodamine B assay relative to control; details: SF-295, 48 h, read-out: Activity; procedure, shortened: as §2
[15] = test system: KM12; experiment: Growth inhibition of human KM12 cells assessed as cell growth at 10 uM incubated for 48 hrs by sulforhodamine B assay relative to control; details: KM12, 48 h, read-out: Activity; procedure, shortened: as §2
[16] = Growth inhibition of human DU145 cells incubated for 48 hrs by sulforhodamine B assay; details: DU-145, 48 h; procedure, shortened: as §3
[17] = test system: ACHN; experiment: Growth inhibition of human ACHN cells incubated for 48 hrs by sulforhodamine B assay; procedure, shortened: as §3
[18] = test system: MDA-MB-468; experiment: Growth inhibition of human MDA-MB-468 cells incubated for 48 hrs by sulforhodamine B assay; details: MDA-MB-468, 48 h; procedure, shortened: as §3
[19] = test system: NCI-H522; experiment: Growth inhibition of human NCI-H522 cells incubated for 48 hrs by sulforhodamine B assay; details: NCI-H522, 48 h; procedure, shortened: as §3
[20] = Growth inhibition of human PC3 cells assessed as cell growth at 10 uM incubated for 48 hrs by sulforhodamine B assay relative to control; details: PC-3, 48 h, read-out: Activity; procedure, shortened: as §2
[21] = Growth inhibition of human DU145 cells assessed as cell growth at 10 uM incubated for 48 hrs by sulforhodamine B assay relative to control; details: DU-145, 48 h, read-out: Activity; procedure, shortened: as §2
[22] = test system: T47D; experiment: Growth inhibition of human T47D cells assessed as cell growth at 10 uM incubated for 48 hrs by sulforhodamine B assay relative to control; details: read-out: Activity; procedure, shortened: as §1
[23] = test system: MCF7; experiment: Growth inhibition of human MCF7 cells assessed as cell growth at 10 uM incubated for 48 hrs by sulforhodamine B assay relative to control; details: MCF7, 48 h, read-out: Activity; procedure, shortened: as §2
[24] = test system: SK-MEL-28; experiment: Growth inhibition of human SK-MEL-28 cells incubated for 48 hrs by sulforhodamine B assay; details: SK-MEL-28, 48 h; procedure, shortened: as §3
[25] = test system: A549; experiment: Growth inhibition of human A549/ATCC cells incubated for 48 hrs by sulforhodamine B assay; details: A549, 48 h; procedure, shortened: as §3
[26] = Growth inhibition of human SF539 cells incubated for 48 hrs by sulforhodamine B assay; details: SF-539, 48 h; procedure, shortened: as §3
[27] = test system: SK-MEL-2; experiment: Growth inhibition of human SK-MEL-2 cells assessed as cell growth at 10 uM incubated for 48 hrs by sulforhodamine B assay relative to control; details: SK-MEL-2, 48 h, read-out: Activity; procedure, shortened: as §2
[28] = Growth inhibition of human HL-60(TB) cells incubated for 48 hrs by sulforhodamine B assay; details: HL-60, 48 h; procedure, shortened: as §3
[29] = test system: SR; experiment: Growth inhibition of human SR cells assessed as cell growth at 10 uM incubated for 48 hrs by sulforhodamine B assay relative to control; details: read-out: Activity; procedure, shortened: as §2
[30] = read-out: pLC50 (the source's name) (converted)

CC(C)[C@@]12C[C@@H](NC(=O)CO)[C@@](C)(O1)[C@@H]1CC[C@@H](C)[C@H]1[C@@H]2OC(=O)/C=C/C1CCCCC1
growth at 10 µM [1]: 95.1%
growth at 10 µM [2]: 103%
GI50 [3]: > 44.7 µM
CC50 [3, 30]: > 44.7 µM
TGI ([3]; read-out: pTGI (converted)): > 44.7 µM
growth at 10 µM [4]: 103%
growth at 10 µM [5]: 97.5%
GI50 [6]: 28.2 µM
LC50 (concentration killing 50% of cells) [6]: > 44.7 µM
TGI ([6]; read-out: pTGI (converted)): > 44.7 µM
GI50 [7]: > 44.7 µM
CC50 [7, 30]: > 44.7 µM
TGI ([7]; read-out: pTGI (converted)): > 44.7 µM
GI50 [8]: > 44.7 µM
LC50 [8]: > 44.7 µM
TGI ([8]; read-out: pTGI (converted)): > 44.7 µM
growth at 10 µM [9]: 94.8%
GI50 [10]: > 44.7 µM
LC50 [10]: > 44.7 µM
TGI ([10]; read-out: pTGI (converted)): > 44.7 µM
growth at 10 µM [11]: 92.6%
GI50 [12]: > 44.7 µM
CC50 [12, 30]: > 44.7 µM
TGI ([12]; read-out: pTGI (converted)): > 44.7 µM
GI50 [13]: > 44.7 µM
CC50 [13, 30]: > 44.7 µM
TGI ([13]; read-out: pTGI (converted)): > 44.7 µM
growth at 10 µM [14]: 86.3%
growth at 10 µM [15]: 104%
GI50 [16]: > 44.7 µM
CC50 [16, 30]: > 44.7 µM
TGI ([16]; read-out: pTGI (converted)): > 44.7 µM
GI50 [17]: 17 µM
LC50 (concentration killing 50% of cells) [17]: > 44.7 µM
TGI ([17]; read-out: pTGI (converted)): > 44.7 µM
GI50 [18]: > 44.7 µM
CC50 [18, 30]: > 44.7 µM
TGI ([18]; read-out: pTGI (converted)): > 44.7 µM
GI50 [19]: > 44.7 µM
LC50 [19]: > 44.7 µM
TGI ([19]; read-out: pTGI (converted)): > 44.7 µM
growth at 10 µM [20]: 106%
growth at 10 µM [21]: 116%
growth at 10 µM [22]: 102%
growth at 10 µM [23]: 94%
GI50 [24]: > 44.7 µM
LC50 [24]: > 44.7 µM
TGI ([24]; read-out: pTGI (converted)): > 44.7 µM
GI50 [25]: > 44.7 µM
LC50 [25]: > 44.7 µM
TGI ([25]; read-out: pTGI (converted)): > 44.7 µM
GI50 [26]: > 44.7 µM
LC50 [26]: > 44.7 µM
TGI ([26]; read-out: pTGI (converted)): > 44.7 µM
growth at 10 µM [27]: 99.2%
GI50 [28]: > 44.7 µM
CC50 [28, 30]: > 44.7 µM
TGI ([28]; read-out: pTGI (converted)): > 44.7 µM
growth at 10 µM [29]: 93.2%

CC(C)[C@@]12C[C@@H](NC(=O)CF)[C@@](C)(O1)[C@@H]1CC[C@@H](C)[C@H]1[C@@H]2OC(=O)/C=C/c1ccccc1
growth at 10 µM [1]: 91.1%
growth at 10 µM [2]: 103%
growth at 10 µM [4]: 87.4%
growth at 10 µM [9]: 98.5%
growth at 10 µM [11]: 102%
growth at 10 µM [14]: 105%
growth at 10 µM [15]: 104%
growth at 10 µM [20]: 84%
growth at 10 µM [21]: 115%
growth at 10 µM [22]: 78.4%
growth at 10 µM [23]: 106%
growth at 10 µM [27]: 117%
growth at 10 µM [29]: 85.5%
